Columns and labels:
MCF7 = assay: Cytotoxicity against human MCF7 cells assessed as cell growth inhibition after 72 hrs by alamar blue assay; format: functional, cell-based; conditions: MCF7, 72 h
Outline: (§1)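 Tumour lines and MRC-5 fibroblasts obtained from ATCC, cultured per ATCC guidelines and confirmed mycoplasma-free by staining. Viability read by Alamar blue after 72 h exposure. IC50 in μM with 95% confidence interval by nonlinear regression, from at least three independent experiments run in duplicate. Doxorubicin served as positive control.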

HCT-116 = assay: Cytotoxicity against human HCT116 cells assessed as cell growth inhibition after 72 hrs by alamar blue assay; format: functional, cell-based; conditions: HCT-116, 72 h; outline: as §1
HL-60 = assay: Cytotoxicity against human HL60 cells assessed as cell growth inhibition after 72 hrs by alamar blue assay; format: functional, cell-based; conditions: HL-60, 72 h; outline: as §1
HepG2 = assay: Cytotoxicity against human HepG2 cells assessed as cell growth inhibition after 72 hrs by alamar blue assay; format: functional, cell-based; conditions: HepG2, 72 h; outline: as §1
MRC5 = assay: Cytotoxicity against human MRC5 cells assessed as cell growth inhibition after 72 hrs by alamar blue assay; format: cell-based; conditions: MRC5, 72 h; outline: as §1
SF-295 = assay: Cytotoxicity against human SF295 cells assessed as inhibition of cell viability after 69 hrs by MTT assay; format: functional, cell-based; conditions: SF-295, 69 h
MDA-MB-435 = assay: Cytotoxicity against human MDA-MB-435 cells assessed as inhibition of cell viability after 69 hrs by MTT assay; format: functional, cell-based; conditions: MDA-MB-435, 69 h
HCT-8 = assay: Cytotoxicity against human HCT8 cells assessed as inhibition of cell viability after 69 hrs by MTT assay; format: functional, cell-based; conditions: HCT-8, 69 h

| SMILES | IC50 (MCF7) | IC50 (HCT-116) | IC50 (HL-60) | IC50 (HepG2) | IC50 (MRC5) | IC50 (SF-295) | IC50 (MDA-MB-435) | IC50 (HCT-8) |
| --- | --- | --- | --- | --- | --- | --- | --- | --- |
| COc1cc2c(=O)cc3c4c(cc5c(c4c2cc1OC)OCO5)CCN3C | > 10 µM | > 10 µM | > 10 µM | > 10 µM | > 10 µM | – | – | – |
| COc1ccc(OC)c(OC)c1 [1,2,4-TRIMETHOXYBENZENE] | > 10 µM | > 10 µM | > 10 µM | > 10 µM | > 10 µM | – | – | – |
| COC1=C[C@@]23CCN(C)[C@@H](Cc4cc(O)c(OC)cc42)C3=CC1=O | > 10 µM | > 10 µM | > 10 µM | > 10 µM | > 10 µM | – | – | – |
| COc1cc2c(cc1OC)-c1c3c(cc4ccnc(c14)C2=O)OCO3 [DICENTRINONE] | > 10 µM | > 10 µM | > 10 µM | > 10 µM | > 10 µM | – | – | – |
| COc1cccc2c1C(=O)c1c(O)c3c(c(O)c1C2=O)C[C@@](O)(C(=O)CO)C[C@@H]3O[C@H]1C[C@H](N)[C@H](O)[C@H](C)O1 [DOXORUBICIN] | – | 0.3 µM | 0.04 µM | 0.04 µM | 2.4 µM | – | – | – |
| COc1cc2c(cc1OC)[C@@H](O)[C@@H]1NCCc3cc4c(c-2c31)OCO4 | 10 µM | 4 µM | 2 µM | 9.1 µM | > 10 µM | – | – | – |
| COc1cc2c(cc1OC)[C@H](O)[C@@H]1c3c(cc4c(c3-2)OCO4)CCN1C | > 10 µM | > 10 µM | 4.8 µM | 5 µM | > 10 µM | 1.4 µM | 12.4 µM | 1.4 µM |
| COc1cc2c(cc1OC)[C@H](O)[C@@H]1c3c(cc4c(c3-2)OCO4)CC[N+]1(C)[O-] (stereo not given in full) | > 10 µM | 9.2 µM | 9.6 µM | > 10 µM | > 10 µM | 1.6 µM | 7.3 µM | 1.9 µM |
| COc1ccc2c(c1)c(=O)cc1c3c(cc4c(c32)OCO4)CCN1C | > 10 µM | > 10 µM | > 10 µM | > 10 µM | > 10 µM | – | – | – |
| COc1cc2c(cc1OC)-c1c3c(cc4c1[C@H](C2)N(C)CC4)OCO3 [DICENTRINE] | > 10 µM | 8.8 µM | 3.7 µM | > 10 µM | > 10 µM | – | – | – |

Source: ChEMBL document CHEMBL4334473, “Structure-Based Molecular Networking for the Target Discovery of Oxahomoaporphine and 8-Oxohomoaporphine Alkaloids from Duguetia surinamensis” (J Nat Prod, 2019)
